We go through 11 molecules from paper PMC5161575 (Nature, 2016).

In assay [1] the target is KSR2 in purified KSR2-MEK1 complexes (Homo sapiens, UniProt Q6VAB6). The experiment in a line: ATP^biotin probe-labelling competition. It is filed as binding.
Assay [2] deals with BRAF(V600E)-induced MAPK activation in 293H cells. The experiment in a line: BRAF. It is filed as cell-based. Particulars: 5 μM, 2 h. The procedure, abridged: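 They were then exposed for 2 h to DMSO or 5μM test compound, alongside a reference RAF inhibitor. Cells were collected and western blotted for phospho-MEK1/2 (Ser218/Ser222) and phospho-ERK1/2 (T202/Y204). Primary antibodies were applied overnight in 5% BSA TBS-T.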

The target of assay [3] is MEK phosphorylation by BRAF or CRAF (Homo sapiens, UniProt Q6VAB6). In words: RAF phosphorylation assay of KSR2-MEK1 or MEK1 in vitro. It is filed as biochemical. Particulars: KSR2-MEK1; compound 1 μM.
Assay [4] concerns MEK phosphorylation by BRAF or CRAF. The assay is described as above. Particulars: KSR absent or KSR2(A690F) mutant; compound 1 μM. It is filed as biochemical.
The subject of assay [5] is ERK phosphorylation in HCT-116 cells. In words: phospho-ERK western blot. It is filed as cell-based. The settings on record: APS-2-79 treatment. In general terms: Immunoblotting shows a protein as a band on a membrane.
Assay [6] concerns the target BRAF(F667E) + KSR2:MEK1 (Homo sapiens, UniProt Q6VAB6). The experiment in a line: bio-layer inferometry. It is filed as binding. Particulars: compound 25 μM.
Assay [7] relates to Phospho-AMPK in HCT116 cells. In words: phospho-AMPK western blot. Particulars: co-treatment with trametinib, 48 h. It is filed as cell-based. The procedure, abridged: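 HCT116 cells received test compound and/or a MEK inhibitor for 48 h. Lysates were western blotted for phospho-AMPK, phospho-ERK and total MEK, with primary antibodies overnight in 5% BSA TBS-T. Signal was detected by chemiluminescence on a CCD imager, and band intensities were quantified.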

The subject of assay [8] is KSR-stimulated MEK and ERK phosphorylation in 293H cells. In words: KSR-driven MAPK signalling reconstitution. It is filed as cell-based. Particulars: 5 μM, 2 h.
Assay [9] deals with MEK1 (Oryctolagus cuniculus, UniProt P29678). The experiment in a line: ATP^biotin probe-labelling competition. It is filed as binding, rabbit. Particulars: read-out: IC50 (ATP), MEK1; free ATP vs 2 μM ATP^biotin, KSR2-MEK1 complexes. The procedure, abridged:
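The probe transfers desthio-biotin onto active-site lysines of both KSR2 and MEK1. Biotin, total MEK and total KSR detected by western blot, giving probe-labelling versus ATP level for each partner.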

In assay [10] the target is MEK1 (1-393) (rabbit, UniProt P29678 1-393). In words: BLI. In general terms: BLI is a label-free optical method that tracks binding on a fibre tip over time.
Assay [11] concerns the target KSR2(KD):MEK1 complex (human | rabbit, UniProt Q6VAB6 634-950; P29678 1-393). In words: BLI.

Where two headings read alike, the source gives them in different places. Where only a bound is given, the exact number is not on record here.

For the molecule `COc1cc2ncnc(Nc3ccc(Oc4ccccc4)cc3)c2cc1OC.Cl` [APS-1-68-2, 6,7-Dimethoxy-N-(4-phenoxyphenyl)quinazolin-4-amine hydrochloride], the “KSR2-MEK1 probe competition (in words)” value in [1] was “competitor of probe-labelling”.

Regarding `COc1ccc(Nc2ncnc3cc(OC)c(OC)cc23)cc1.Cl` [APS-1-70-1, 6,7-Dimethoxy-N-(4-methoxyphenyl)quinazolin-4-amine hydrochloride], the “KSR2-MEK1 probe competition (in words)” value in assay [1] is “greatly diminished competition”.

With `COc1cc2ncnc(Nc3ccc(O)cc3)c2cc1OC.Cl` [APS-1-82-1, 4-((6,7-Dimethoxyquinazolin-4-yl)amino)phenol hydrochloride], in assay [1], the “KSR2-MEK1 probe competition (in words)” value is “greatly diminished competition”.

`COc1cc2ncnc(Nc3ccc(OCc4ccccc4)cc3)c2cc1OC.O=C(O)C(F)(F)F` [APS-2-12, N-(4-(Benzyloxy)phenyl)-6,7-dimethoxyquinazolin-4-amine 2,2,2-trifluoroacetate]: the “KSR2-MEK1 probe competition (in words)” value in assay [1] was “diminished”.

`COc1cc2nccc(Nc3ccc(Oc4ccccc4)cc3)c2cc1OC.Cl` [APS-2-16, 6,7-Dimethoxy-N-(4-phenoxyphenyl)quinolin-4-amine hydrochloride]: the “KSR2-MEK1 probe competition (in words)” value in assay [1] is given as “moderately tolerated”.

As to `COc1cc2ncnc(Nc3ccc(Oc4ccccc4)cc3C)c2cc1OC.O=C(O)C(F)(F)F` [APS-2-79, 6,7-Dimethoxy-N-(2-methyl-4-phenoxyphenyl)quinazolin-4-amine 2,2,2-trifluoroacetate], in assay [2], the “BRAF(V600E)-induced MAPK activation” value is listed as “does not affect”. In addition, in assay [3], the “KSR-stimulated MEK phosphorylation by RAF” value is recorded as “markedly reduced”. The “MEK phosphorylation by RAF” value in [4] is “inactive”. The “enhancement in the IC90 of trametinib on ERK phosphorylation” value in assay [5] is “twofold enhancement”. Further, the “assembly of BRAF(F667E) and KSR2-MEK1 (in words)” value in assay [6] is given as “did not associate”. In addition, the Phospho-AMPK entry in assay [7] was “remains unchanged”. Further, the “KSR-stimulated MEK and ERK phosphorylation” value in [8] (KSR(A690F) mutant) is listed as “significantly diminished the activity”; in assay [8] (wild-type KSR), “suppressed”.

With `COc1cc2/c(=N/c3ccc(Oc4ccccc4)cc3)ncn(C)c2cc1OC` [APS-3-6, (Z)-N-(6,7-Dimethoxy-1-methylquinazolin-4(1H)-ylidene)-4-phenoxyaniline], the “KSR2-MEK1 probe competition (in words)” value in [1] is reported as “greatly diminished”.

As for `COc1cc2ncnc(Nc3ccc(Oc4ccccc4)c(C)c3C)c2cc1OC.Cl` [APS-3-77, N-(2,3-Dimethyl-4-phenoxyphenyl)-6,7-dimethoxyquinazolin-4-amine hydrochloride], the “assembly of BRAF(F667E) and KSR2-MEK1 (in words)” value in [6] is “did not impede”. In addition, in assay [1], the half-maximal inhibitory concentration (IC50) was above 10 µM and the “KSR2-MEK1 probe competition (in words)” value is “essentially inactive”.

Regarding `Nc1ncnc2c1ncn2[C@@H]1O[C@H](COP(=O)(O)OP(=O)(O)OP(=O)(O)O)[C@@H](O)[C@H]1O` [ATP, reference compound], the IC50 in assay [9] turned out to be 133 µM; in assay [1] (read-out: IC50 (ATP), KSR2, free ATP vs 2 μM ATP^biotin, KSR2-MEK1 complexes), 86 µM.

B1: B-RAF (modified variant for high-yield expression in E. coli) (enzyme)
chain: RDSSDDWEIPDGQITVGQRIGSGSFGTVYKGKWHGDVAVKMLNVTAPTPQQLQAFKNEVGVLRKTRHVNILLFMGYSTKPQLAIVTQWCEGSSLYHHLHASETKFEMKKLIDIARQTARGMDYLHAKSIIHRDLKSNNIFLHEDNTVKIGDFGLATVKSRWSGSHQFEQLSGSILWMAPEVIRMQDSNPYSFQSDVYAFGIVLYELMTGQLPYSNINNRDQIIFMVGRGSLSPDLSKVRSNCPKRMKRLMAECLKKKRDERPSFPRILAEIEELARELSG
modifications: biotinylated with EZ-Link Sulfo-NHS-Biotin
Molecule B1 came in with a Kd in assay [10] of 0.051 µM.

B2: B-RAF(F667E) (in the modified variant for E. coli expression) (enzyme)
chain: RDSSDDWEIPDGQITVGQRIGSGSFGTVYKGKWHGDVAVKMLNVTAPTPQQLQAFKNEVGVLRKTRHVNILLFMGYSTKPQLAIVTQWCEGSSLYHHLHASETKFEMKKLIDIARQTARGMDYLHAKSIIHRDLKSNNIFLHEDNTVKIGDFGLATVKSRWSGSHQFEQLSGSILWMAPEVIRMQDSNPYSFQSDVYAFGIVLYELMTGQLPYSNINNRDQIIEMVGRGSLSPDLSKVRSNCPKRMKRLMAECLKKKRDERPSFPRILAEIEELARELSG
modifications: biotinylated with EZ-Link Sulfo-NHS-Biotin
In assay [11], B2 gave a Kd of 1.99 µM.

The IC50 is the point on the concentration scale where inhibition reaches its midpoint. In general, Kd refers to the equilibrium constant for the complex coming apart. A higher Kd goes with a looser complex.
